Results taken from ChEMBL document CHEMBL5131563, “Accelerated Identification of Cell Active KRAS Inhibitory Macrocyclic Peptides using Mixture Libraries and Automated Ligand Identification System (ALIS) Technology” (J Med Chem, 2022).
*1 amine or outer side, *2 acyl side, *3 side chain or, on linkers, in order; H or OH if unused. Where a SMILES comes first, the peptide text is derived from it. Bridges are numbered along the chain shown (N, C = ends). [ ]: non-standard residue; d: D form. Phe(3,4,5-F3) = N[C@@H](Cc1cc(F)c(F)c(F)c1)C(=O)O; Pro(trans-3-OAllyl) = C=CCO[C@H]1CCN[C@@H]1C(=O)O; X2 = O=C([C@@H]1[C@H]2CC[C@H](C2)N1[*:1])[*:2]; Pro(3R-Ph) = O=C(O)[C@H]1NCC[C@@H]1c1ccccc1; Ala(4-thiazolyl) = N[C@@H](Cc1cscn1)C(=O)O; Bip = N[C@@H](Cc1ccc(-c2ccccc2)cc1)C(=O)O; Dip = N[C@H](C(=O)O)C(c1ccccc1)c1ccccc1; X5 = C[C@H]1CCN([*:1])[C@@H]1C(=O)[*:2]; Ala(cPent) = N[C@@H](CC1CCCC1)C(=O)O; hPhe = N[C@@H](CCc1ccccc1)C(=O)O; Abu(4-CN) = N#CCC[C@H](N)C(=O)O; Aad = N[C@@H](CCCC(=O)O)C(=O)O; Cha = N[C@@H](CC1CCCCC1)C(=O)O; Ahp(2) = CCCCC[C@H](N)C(=O)O; Cba = N[C@@H](CC1CCC1)C(=O)O; hLeu = CC(C)CC[C@H](N)C(=O)O; Dab = NCC[C@H](N)C(=O)O; Nva = CCC[C@H](N)C(=O)O

Legend:
[1] = Stability in human HeLa cell homogenate assessed as half life by LC-MS/MS analysis; assay type: ADME, cell-based
Method in brief: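 HeLa cells suspended at 1 × 10^6 cells/mL, probe-sonicated on ice until homogeneous, stored frozen at –20 °C. Peptides incubated with homogenate (1 × 10^6 cells/mL equivalent); peptide loss over time quantified by LC-MS/MS to derive t1/2.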

GTPase KRas = GTPase KRas (Homo sapiens, UniProt P01116, G12D); assay: Inhibition of recombinant biotinylated KRAS G12D mutant (unknown origin) assessed as inhibition of SOS-catalyzed nucleotide exchange preincubated for 60 mins followed by addition of human SOS protein and unlabeled GTP and measured after 60 mins by TR-FRET analysis
Chain of GTPase KRas (P01116 whole entry G12D): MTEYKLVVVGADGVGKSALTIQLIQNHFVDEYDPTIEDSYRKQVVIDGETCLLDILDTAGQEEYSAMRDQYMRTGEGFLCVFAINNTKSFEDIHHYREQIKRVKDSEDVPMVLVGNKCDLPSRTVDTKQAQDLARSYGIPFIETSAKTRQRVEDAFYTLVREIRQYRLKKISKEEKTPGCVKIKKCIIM
Method in brief: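 Biotinylated KRAS G12D was treated in EDTA buffer (1 h, RT), then loaded at 90 nM with 900 nM Bodipy-GDP and 15 nM Tb-streptavidin in Mg2+ buffer, HEPES pH 7.5 (6 h, RT). It was used at 1.5 nM assay solution with a 10-point, 3-fold DMSO compound series for 60 min at RT. A solution of 120 nM human SOS plus GTP was added for 60 min. The read-out was TR-FRET at 520/495 nm, normalized to DMSO and saturating-inhibitor controls, with a 4-parameter fit.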

Compound | half-life [1] [min] | IC50 (GTPase KRas) [nM]
CC[C@H](C)[C@@H]1NC(=O)[C@H](Cc2ccc(O)cc2)NC(=O)[C@H](CC(C)C)NC(=O)[C@@H]2CCCN2C(=O)[C@@H](NC(=O)[C@H](CCCNC(=N)N)NC(=O)[C@H](CCCNC(=N)N)NC(C)=O)CSSC[C@@H](C(=O)N[C@@H](CCCNC(=N)N)C(=O)N[C@@H](CCCNC(=N)N)C(N)=O)NC(=O)[C@H](C(C)C)NC(=O)[C@@H]2CCCN2C(=O)[C@H](CC(=O)O)NC(=O)[C@H](CC2CCCCC2)NC(=O)[C@H](CO)NC1=O | 15 | 1470
CC[C@H](C)[C@@H]1NC(=O)[C@H](Cc2ccc(-c3ccccc3)cc2)NC(=O)[C@H](CC(C)C)NC(=O)[C@@H]2CCCN2C(=O)[C@@H](NC(=O)[C@H](CCCNC(=N)N)NC(=O)[C@H](CCCNC(=N)N)NC(C)=O)CSSC[C@@H](C(=O)N[C@@H](CCCNC(=N)N)C(=O)N[C@@H](CCCNC(=N)N)C(N)=O)NC(=O)[C@H](CCC#N)NC(=O)[C@@H]2CCCN2C(=O)[C@H](CC(=O)O)NC(=O)[C@H](Cc2ccc(O)cc2)NC(=O)[C@H](CO)NC1=O (Ac-RRCPL[Bip]ISYDP[Abu(4-CN)]CRR-NH2; disulfide 3-13) |  | 24
CC(=O)N[C@@H](CCCNC(=N)N)C(=O)N[C@@H](CCCNC(=N)N)C(=O)N[C@H]1CSSC[C@@H](C(=O)N[C@@H](CCCNC(=N)N)C(=O)N[C@@H](CCCNC(=N)N)C(N)=O)NC(=O)[C@H](C(C)C)NC(=O)[C@@H]2CCCN2C(=O)[C@H](CC(=O)O)NC(=O)[C@H](Cc2ccc(O)cc2)NC(=O)[C@H](CO)NC(=O)[C@H](CC2CCCC2)NC(=O)[C@H](CCc2ccccc2)NC(=O)[C@H](CC(C)C)NC(=O)[C@@H]2CCCN2C1=O (Ac-RRCPL[hPhe][Ala(cPent)]SYDPVCRR-NH2; disulfide 3-13) | 16 | > 11100
CC[C@H](C)[C@@H]1NC(=O)[C@H](Cc2ccc(O)cc2)NC(=O)[C@H](CC(C)C)NC(=O)[C@@H]2CCCN2C(=O)[C@@H](NC(=O)[C@H](CCCNC(=N)N)NC(=O)[C@H](CCCNC(=N)N)NC(C)=O)CSSC[C@@H](C(=O)N[C@@H](CCCNC(=N)N)C(=O)N[C@@H](CCCNC(=N)N)C(N)=O)NC(=O)[C@H](C(C)C)NC(=O)[C@@H]2CCCN2C(=O)[C@H](CC(=O)O)NC(=O)[C@H](C(c2ccccc2)c2ccccc2)NC(=O)[C@H](CCN)NC1=O (Ac-RRCPLYI[Dab][Dip]DPVCRR-NH2; disulfide 3-13) | 34 | > 11100
CC(=O)N[C@@H](CCCNC(=N)N)C(=O)N[C@@H](CCCNC(=N)N)C(=O)N[C@H]1CSSC[C@@H](C(=O)N[C@@H](CCCNC(=N)N)C(=O)N[C@@H](CCCNC(=N)N)C(N)=O)NC(=O)[C@H](C(C)C)NC(=O)[C@@H]2CCCN2C(=O)[C@H](CC(=O)O)NC(=O)[C@H](Cc2ccc(O)cc2)NC(=O)[C@H](CO)NC(=O)[C@H](CCC(C)C)NC(=O)[C@H](CC2CCCCC2)NC(=O)[C@H](CC(C)C)NC(=O)[C@@H]2CCCN2C1=O (Ac-RRCPL[Cha][hLeu]SYDPVCRR-NH2; disulfide 3-13) | 25 | > 11100
CC(=O)N[C@@H](CCCNC(=N)N)C(=O)N[C@@H](CCCNC(=N)N)C(=O)N[C@H]1CSSC[C@@H](C(=O)N[C@@H](CCCNC(=N)N)C(=O)N[C@@H](CCCNC(=N)N)C(N)=O)NC(=O)[C@H](C(C)C)NC(=O)[C@@H]2CCCN2C(=O)[C@H](CC(=O)O)NC(=O)[C@H](Cc2ccc(O)cc2)NC(=O)[C@H](CO)NC(=O)[C@H](CCC(C)C)NC(=O)[C@H](Cc2ccc(O)cc2)NC(=O)[C@H](CC(C)C)NC(=O)[C@@H]2CCCN2C1=O (Ac-RRCPLY[hLeu]SYDPVCRR-NH2; disulfide 3-13) | 28 | > 11100
CCCCC[C@@H]1NC(=O)[C@@H]2CCCN2C(=O)[C@H](CC(=O)O)NC(=O)[C@H](Cc2ccc(O)cc2)NC(=O)[C@H](CO)NC(=O)[C@H]([C@@H](C)CC)NC(=O)[C@H](Cc2ccc(-c3ccccc3)cc2)NC(=O)[C@H](CC(C)C)NC(=O)[C@@H]2CCCN2C(=O)[C@@H](NC(=O)[C@H](CCCNC(=N)N)NC(=O)[C@H](CCCNC(=N)N)NC(C)=O)CSSC[C@@H](C(=O)N[C@@H](CCCNC(=N)N)C(=O)N[C@@H](CCCNC(=N)N)C(N)=O)NC1=O (Ac-RRCPL[Bip]ISYDP[Ahp(2)]CRR-NH2; disulfide 3-13) |  | 5
CC(=O)N[C@@H](CCCNC(=N)N)C(=O)N[C@@H](CCCNC(=N)N)C(=O)N[C@H]1CSSC[C@@H](C(=O)N[C@@H](CCCNC(=N)N)C(=O)N[C@@H](CCCNC(=N)N)C(N)=O)NC(=O)[C@H](C(C)C)NC(=O)[C@@H]2CCCN2C(=O)[C@H](CC(=O)O)NC(=O)[C@H](Cc2ccc(O)cc2)NC(=O)[C@H](CO)NC(=O)[C@H](CCC(C)C)NC(=O)[C@H](CCc2ccccc2)NC(=O)[C@H](CC(C)C)NC(=O)[C@@H]2CCCN2C1=O (Ac-RRCPL[hPhe][hLeu]SYDPVCRR-NH2; disulfide 3-13) | 14 | > 11100
CCC[C@@H]1NC(=O)[C@H](Cc2ccc(O)cc2)NC(=O)[C@H](CC(C)C)NC(=O)[C@@H]2CCCN2C(=O)[C@@H](NC(=O)[C@H](CCCNC(=N)N)NC(=O)[C@H](CCCNC(=N)N)NC(C)=O)CSSC[C@@H](C(=O)N[C@@H](CCCNC(=N)N)C(=O)N[C@@H](CCCNC(=N)N)C(N)=O)NC(=O)[C@H](C(C)C)NC(=O)[C@@H]2CCCN2C(=O)[C@H](CC(=O)O)NC(=O)[C@H](Cc2ccc(O)cc2)NC(=O)[C@H](CO)NC1=O (Ac-RRCPLY[Nva]SYDPVCRR-NH2; disulfide 3-13) | 19 | > 11100
CCC[C@@H]1NC(=O)[C@H](Cc2ccc(-c3ccccc3)cc2)NC(=O)[C@H](CC(C)C)NC(=O)[C@@H]2CCCN2C(=O)[C@@H](NC(=O)[C@H](CCCNC(=N)N)NC(=O)[C@H](CCCNC(=N)N)NC(C)=O)CSSC[C@@H](C(=O)N[C@@H](CCCNC(=N)N)C(=O)N[C@@H](CCCNC(=N)N)C(N)=O)NC(=O)[C@H](C(C)C)NC(=O)[C@@H]2CCCN2C(=O)[C@H](CC(=O)O)NC(=O)[C@H](Cc2ccc(O)cc2)NC(=O)[C@H](CO)NC1=O (Ac-RRCPL[Bip][Nva]SYDPVCRR-NH2; disulfide 3-13) | 26 | 604
CC[C@H](C)[C@@H]1NC(=O)[C@H](Cc2ccc(-c3ccccc3)cc2)NC(=O)[C@H](CC(C)C)NC(=O)[C@@H]2[C@H]3CC[C@H](C3)N2C(=O)[C@@H](NC(=O)[C@H](CCCNC(=N)N)NC(=O)[C@H](CCCNC(=N)N)NC(C)=O)CSSC[C@@H](C(=O)N[C@@H](CCCNC(=N)N)C(=O)N[C@@H](CCCNC(=N)N)C(N)=O)NC(=O)[C@H](C(C)C)NC(=O)[C@@H]2CCCN2C(=O)[C@H](CC(=O)O)NC(=O)[C@H](Cc2ccc(O)cc2)NC(=O)[C@H](CO)NC1=O (Ac-RRC[X2]L[Bip]ISYDPVCRR-NH2; disulfide 3-13) |  | 201
CC[C@H](C)[C@@H]1NC(=O)[C@H](Cc2ccc(-c3ccccc3)cc2)NC(=O)[C@H](CC(C)C)NC(=O)[C@@H]2[C@@H](c3ccccc3)CCN2C(=O)[C@@H](NC(=O)[C@H](CCCNC(=N)N)NC(=O)[C@H](CCCNC(=N)N)NC(C)=O)CSSC[C@@H](C(=O)N[C@@H](CCCNC(=N)N)C(=O)N[C@@H](CCCNC(=N)N)C(N)=O)NC(=O)[C@H](C(C)C)NC(=O)[C@@H]2CCCN2C(=O)[C@H](CC(=O)O)NC(=O)[C@H](Cc2ccc(O)cc2)NC(=O)[C@H](CO)NC1=O (Ac-RRC[Pro(3R-Ph)]L[Bip]ISYDPVCRR-NH2; disulfide 3-13) |  | 1
CC[C@H](C)[C@@H]1NC(=O)[C@H](Cc2ccc(O)cc2)NC(=O)[C@H](CC(C)C)NC(=O)[C@@H]2CCCN2C(=O)[C@@H](NC(=O)[C@H](CCCNC(=N)N)NC(=O)[C@H](CCCNC(=N)N)NC(C)=O)CSSC[C@@H](C(=O)N[C@@H](CCCNC(=N)N)C(=O)N[C@@H](CCCNC(=N)N)C(N)=O)NC(=O)[C@H](C(C)C)NC(=O)[C@@H]2CCCN2C(=O)[C@H](CC(=O)O)NC(=O)[C@H](Cc2cc(F)c(F)c(F)c2)NC(=O)[C@H](Cc2cscn2)NC1=O (Ac-RRCPLYI[Ala(4-thiazolyl)][Phe(3,4,5-F3)]DPVCRR-NH2; disulfide 3-13) |  | > 11100
C=CCO[C@H]1CCN2C(=O)[C@@H](NC(=O)[C@H](CCCNC(=N)N)NC(=O)[C@H](CCCNC(=N)N)NC(C)=O)CSSC[C@@H](C(=O)N[C@@H](CCCNC(=N)N)C(=O)N[C@@H](CCCNC(=N)N)C(N)=O)NC(=O)[C@H](C(C)C)NC(=O)[C@@H]3CCCN3C(=O)[C@H](CC(=O)O)NC(=O)[C@H](Cc3ccc(O)cc3)NC(=O)[C@H](CO)NC(=O)[C@H]([C@@H](C)CC)NC(=O)[C@H](Cc3ccc(-c4ccccc4)cc3)NC(=O)[C@H](CC3CCC3)NC(=O)[C@H]12 (Ac-RRC[Pro(trans-3-OAllyl)][Cba][Bip]ISYDPVCRR-NH2; disulfide 3-13) |  | 2
CC[C@H](C)[C@@H]1NC(=O)[C@H](Cc2ccc(-c3ccccc3)cc2)NC(=O)[C@H](CC2CCC2)NC(=O)[C@@H]2[C@@H](c3ccccc3)CCN2C(=O)[C@@H](NC(=O)[C@H](CCCNC(=N)N)NC(=O)[C@H](CCCNC(=N)N)NC(C)=O)CSSC[C@@H](C(=O)N[C@@H](CCCNC(=N)N)C(=O)N[C@@H](CCCNC(=N)N)C(N)=O)NC(=O)[C@H](C(C)C)NC(=O)[C@@H]2CCCN2C(=O)[C@H](CC(=O)O)NC(=O)[C@H](Cc2ccc(O)cc2)NC(=O)[C@H](CO)NC1=O (Ac-RRC[Pro(3R-Ph)][Cba][Bip]ISYDPVCRR-NH2; disulfide 3-13) |  | 7
CC[C@H](C)[C@@H]1NC(=O)[C@H](Cc2ccc(-c3ccccc3)cc2)NC(=O)[C@H](CC(C)C)NC(=O)[C@@H]2CCCN2C(=O)[C@@H](NC(=O)[C@H](CCCNC(=N)N)NC(=O)[C@H](CCCNC(=N)N)NC(C)=O)CSSC[C@@H](C(=O)N[C@@H](CCCNC(=N)N)C(=O)N[C@@H](CCCNC(=N)N)C(N)=O)NC(=O)[C@H](CCCC(=O)O)NC(=O)[C@@H]2[C@@H](C)CCN2C(=O)[C@H](CC(=O)O)NC(=O)[C@H](Cc2ccc(O)cc2)NC(=O)[C@H](CO)NC1=O (Ac-RRCPL[Bip]ISYD[X5][Aad]CRR-NH2; disulfide 3-13) |  | 43
